Only some compounds are listed: those with a hit (about 2.5% of all), similar ones and a draw of the others.
ADAM17 inh: ADAM17 inhibition, QFRET primary screen. 0.83% of 370,000 active. inhibition, % at 6.95 µM. recombinant ADAM17, EDANS/DABCYL FRET peptide cleavage. AID 720648;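 active means inhibition above the mean of compounds lying between control limits plus 3 SD, set per campaign, cut at about 8.5% in these data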;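 further: 0% = DMSO-only wells as the low control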
NR2E3 ag-1: human photoreceptor-specific nuclear receptor agonism. CHO-S Gal4-NCOR/VP16-NR2E3 two-hybrid, luciferase. Q9Y5X4. inhibition of corepressor binding, % at 3.98 µM. 0.35% of 360,000 active;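 active means inhibition above the mean of all tested compounds plus 3 SD, cut at about 70% in these data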;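 further: 0% = DMSO with NR2E3 transfected cells and 100% = cells lacking NR2E3 construct; higher means lower luciferase signal from less NR2E3 corepressor binding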
KLK7 zymogen act: activates the human kallikrein-7 zymogen. purified proKLK7, EDANS-DABCYL substrate fluorescence; 100% is mature enzyme control, 0% vehicle. activation, % at 7 µM. 0.9% of 370,000 active. AID 652039;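 active means activation above the mean of all tested compounds plus 3 SD, computed per campaign excluding outliers beyond control limits, cut at about 13% in these data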
ADAM10 inh: ADAM10 inhibition, QFRET primary screen; inhibition, % at 7 µM; 0.62% of 370,000 active; AID 720582; O14672; recombinant ADAM10, EDANS/DABCYL FRET peptide cleavage, 3 h;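 active means inhibition above a per-campaign cutoff equal to the mean of compounds falling between control-based bounds plus 3 SD, cut at about 20% in these data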;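 further: 0% = DMSO wells while the 100% control is not disclosed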
Target sequence (O14672 214-748 limits assumed): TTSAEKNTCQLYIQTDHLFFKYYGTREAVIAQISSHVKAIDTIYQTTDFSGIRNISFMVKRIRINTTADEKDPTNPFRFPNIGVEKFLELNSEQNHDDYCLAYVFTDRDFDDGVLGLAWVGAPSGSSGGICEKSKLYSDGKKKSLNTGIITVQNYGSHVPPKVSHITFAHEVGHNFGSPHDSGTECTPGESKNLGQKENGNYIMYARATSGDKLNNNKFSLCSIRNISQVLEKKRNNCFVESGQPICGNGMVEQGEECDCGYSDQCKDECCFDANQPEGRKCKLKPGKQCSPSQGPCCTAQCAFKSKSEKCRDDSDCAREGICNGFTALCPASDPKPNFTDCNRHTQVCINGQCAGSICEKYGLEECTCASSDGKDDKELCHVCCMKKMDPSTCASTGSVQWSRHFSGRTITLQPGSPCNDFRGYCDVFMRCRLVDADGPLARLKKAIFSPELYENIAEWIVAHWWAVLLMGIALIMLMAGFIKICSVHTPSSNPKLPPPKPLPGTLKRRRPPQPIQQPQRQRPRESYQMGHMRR
JMJD2C inh: human JMJD2C demethylase inhibition; Q9H3R0; GST-JMJD2C(1-420) H3K9me3 demethylation, DELFIA europium; inhibition, % at 2.35 µM; 0.069% of 330,000 active;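 active means more than half of a compound's replicate wells show inhibition beyond 50%, single wells judged on their own value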;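 further: signal counts dimethyl H3K9 product captured on neutravidin plate; 0% = median of DMSO wells and 100% = 0.3 times that DMSO median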
NR2E3 ag-2: NR2E3 (human) agonism. Q9Y5X4. inhibition of corepressor binding, % at 4.78 µM. GST-NR2E3/biotin-RetCOR TR-FRET, 1536-well. 0.12% of 320,000 active;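 active means percent inhibition above the cutoff of mean plus 3 SD of all tested compounds, set per screening campaign, cut at about 20% in these data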;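 further: 0% = DMSO wells and 100% = biotin wells as full block of FRET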
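Test system: GST-NR2E3 and biotin-RetCOR proteins | Quantity: 1.35 nM GST-tagged NR2E3 final | Medium: Tris pH 7.5 | Also added: 7 nM biotin-RetCOR | Dosing: Compound at 4.8 µM, single dose | Timing: 5 h at 4 °C | Detection: Time-resolved FRET | Read-out basis: Percent inhibition | Benchmarks: Biotin wells as high control, 0.6% DMSO wells as low control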
proKLK7 act conf: confirmation of human kallikrein-7 zymogen activators | 68% of 3,200 active | purified proKLK7, EDANS-DABCYL substrate fluorescence; scaled: vehicle 0, mature enzyme 100 | activation, % at 7 µM | shares compounds with KLK7 zymogen act;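 active means activation, as change over the incubation, above the mean of all tested compounds plus 3 SD, cut at about 13% in these data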
EDANS-DABCYL int: optically interferes with EDANS-DABCYL signal, flagging KLK7 hits; activation, % at 7 µM; EDANS-DABCYL substrate fluorescence interference, no enzyme, 4 h; solvent 0%, active enzyme control 100%; shares compounds with KLK7 zymogen act; AID 686952; 80% of 3,200 active;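 active means activation above the all-compound mean plus 3 SD, ignoring values outside control-based bounds, cut at about 4.8% in these data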;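 further: value is the 4 h activation minus the activation read at time zero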
K7 EDANS ctr: optically interferes with EDANS-DABCYL fluorescence, kallikrein-7 activator counter-screen; shares compounds with KLK7 zymogen act; EDANS-DABCYL peptide fluorescence interference, no enzyme; EC50, µM; 20% of 250 active;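 active means compounds that raise the fluorescence signal in this interference counterscreen, with EC50 at or below 10 µM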;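 further: intact quenched peptide substrate alone read at 355 nm excitation and 520 nm emission; signal is fluorescence gain from T0 to T4 after four hours at room temperature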
Starred values were filed as active, the others as inactive; i = inactive; x = not tested or not shown; ! = a repeat was not active.

SMILES	ADAM17 inh	NR2E3 ag-1	KLK7 zymogen act	ADAM10 inh	JMJD2C inh	NR2E3 ag-2	proKLK7 act conf	EDANS-DABCYL int	others
COc1ccc2cc3cc(C(=O)NCCC(C)C)oc3nc2c1	-379.5	-3.1	-15.2	i	26.7	-0.1	x	x
C=CCN(c1ccccc1)S(=O)(=O)c1cccc(C(=O)Oc2ccc3c(C)cc(=O)oc3c2)c1	i	-5.4	42.0*	i	-4.6	-2.2	404.9*	422.1*
CCCCCc1cc(O)c2c(C)cc(=O)oc2c1	-3.6	-13.0	-3.9	-11.5	16.9	4.6	x	x
Cc1cc(Nc2cnc3ccccc3n2)n(-c2ccccc2)n1	-4.3	8.3	0.9	-4.4	1.5	-1.6	x	x
COc1cccc(-c2cn3nc(C)c(C)nc3n2)c1	-71.9	-150.2	2.1	-164.8	0.4	-0.8	x	x
CN1C[C@@H]2C(c3ccccc3)C3(c4ccc(C#N)cc4)CC2(C3)[C@H]1c1ccccc1 (stereo partly drawn)	1.4	22.6	0.3	0.8	0.5	-2.9	x	x
CCc1ccc(S(=O)(=O)N2CCN(c3ccccc3OC)CC2)cc1	-1.3	-35.4	0.8	-0.2	0.7	2.5	x	x
CCN(CC)CCN1C(=O)c2ccccc2NC1c1cccc(F)c1 (stereo not drawn)	-349.7	-14.4	71.5*	i	-4.7	2.6	34.8*	33.4*
O=C(/C=C\c1ccc2c(c1)OCO2)CC1(O)C(=O)Nc2ccccc21 (stereo not drawn)	-13.0	-5.0	-1.2	-26.5	30.7	-2.5	x	x
Cc1nc(Nc2cccc(C(C)O)c2)c2nnn(Cc3ccc(F)cc3)c2n1 (stereo not drawn)	2.7	14.1	0.4	15.3	-6.0	2.0	x	x
CCCn1c(=N)c(C(=O)NC2CCCC2)cc2c(=O)n3cccc(C)c3nc21	i	-21.9	132.9*	i	-1.5	0.1	-16.8	-41.4
Cc1cn([C@H]2C[C@H](O)[C@@H](CNS(=O)(=O)N3CCCC3)O2)c(=O)[nH]c1=O	-1.3	-11.1	-0.1	-10.6	x	x	x	x
CN(C)C(CNC(=S)Nc1ccccc1Cl)c1cccnc1 (stereo not drawn)	-1.1	2.6	0.1	-4.3	4.6	-0.3	x	x
COc1cc(CNCc2ccc(Br)cc2)cc(OC)c1	-3.2	0.5	-0.5	0.5	-3.4	-0.4	x	x
Cc1cccc2nc(-c3ccco3)c(Nc3ccccc3)n12	-315.6	8.6	4.2	i	2.6	0.0	x	x
CCn1c2c(c(=N)c3c1CCC3)CCCC2	-3.2	-18.5	0.1	-5.0	1.7	1.6	x	x
COc1cccc(Oc2c(C)oc3c(CN4CCOCC4)c(O)ccc3c2=O)c1	-184.9	-15.8	31.4*	-493.2	x	x	12.3	22.7*
CCOCCC(=O)Nc1ccc2c(c1)c(=O)n(C)n2-c1ccccc1F	-447.8	-6.8	20.7*	i	x	x	21.0*	21.7*
CC1CCCC(C)N1CCCNC(=O)CN1C(=O)COc2ccc(S(=O)(=O)N3CCOCC3)cc21 (stereo not drawn)	0.2	-16.6	0.2	-4.0	-2.8	-0.9	x	x
CCN(Cc1ccncc1)Cc1cn[nH]c1-c1cc(OC)c(OC)c(OC)c1	-3.8	-6.0	0.2	0.3	1.3	-3.4	x	x
Cc1nn(CCc2nn[nH]n2)c2nc(C(F)(F)F)cc(C(F)(F)F)c12	-264.9	-14.2	30.0*	i	3.0	3.8	17.2*	12.1*	K7 EDANS ctr=>69.5
Cc1cccn2c(=O)c3cc(C(=O)O)n(C)c3nc12	-192.9	16.5	20.6*	i	-7.5	0.3	49.0*	48.2*
NC(=O)c1c(NC(=O)c2ccccc2)sc2c1CCC2	-6.4	-140.8	89.9*	-24.4	-2.1	3.5	2.1	1.6
Oc1ccc(Br)cc1-c1nc2cnccn2c1NC1CCCCC1	-45.6	-2.4	-15.4	-118.7	-13.8	1.7	x	x
COc1ccc(CC(=O)NC(=S)Nc2ccc(S(N)(=O)=O)cc2)cc1	-1.7	-32.4	-0.5	-11.0	2.7	-4.3	x	x
SMILES	ADAM17 inh	NR2E3 ag-1	KLK7 zymogen act	ADAM10 inh	JMJD2C inh	NR2E3 ag-2	proKLK7 act conf	EDANS-DABCYL int	others
CCCCc1cc(=O)oc2c(CN(C)C)c(O)c(Cl)cc12	i	2.1	66.9*	i	-2.6	0.9	64.8*	85.9*
Cc1cccc(C=Nc2ccccc2C(N)=O)c1	-322.9	-97.0	13.5*	i	-17.6	4.3	28.3*	22.5*	K7 EDANS ctr=>69.5
COc1ccccc1-c1c(C)oc2c(CN3CCOCC3)c(O)ccc2c1=O	-480.4	9.7	65.9*	i	-22.6	-2.4	69.3*	78.9*
Cc1cc(C(=O)COc2ccc3ccc(=O)oc3c2)c(C)n1C	-202.8	-18.7	137.8*	i	4.9	4.5	79.0*	84.9*
COc1ccc(S(=O)(=O)Nc2ccc(F)cc2F)cc1C(=O)N1CCOCC1	-5.9	11.9	0.1	5.2	0.0	1.2	x	x
O=C(c1ccco1)N1CCN(C(=O)c2cnn3c(C(F)(F)F)cc(-c4cccs4)nc23)CC1	-117.5	18.7	25.0*	-348.9	1.9	1.9	-3.6	0.9
C[C@H](O)C(=O)C1=Nc2c(nc(N)[nH]c2=O)NC1	-259.9	-17.4	16.4*	i	x	-1.5	28.1*	33.4*
COc1ccc(/C=N/NC(=O)c2nc(Cl)c(Cl)c(N)c2Cl)cc1COc1ccccc1F	-118.2	16.0	42.1*	-392.2	6.8	0.8	58.8*	72.5*
CCc1nn(CC(=O)NCCN2CCOCC2)c(=O)c2cc3c(OC)cccc3n12	i	18.8	27.2*	i	2.1	1.2	19.1*	28.4*
COc1ccc2cc3cc(C(=O)NCC4CCCO4)oc3nc2c1 (stereo not drawn)	i	-9.3	48.0*	i	3.4	2.0	65.8*	70.9*
Nc1ccc2c(c1)[nH]c(=O)c1cc(N)ccc12	-238.1	-13.6	98.6*	i	x	x	61.2*	71.5*
Cc1ccc(-c2cc3nc(-c4ccco4)cc(N4CCN(Cc5ccoc5)CC4)n3n2)cc1	-172.9	x	x	i	x	x	x	x
Clc1ccc2nc3ccccn3c2c1	i	-14.7	22.4*	i	-1.8	0.3	41.1*	43.8*
CCN1C(=O)c2cccc3c(S(=O)(=O)NC(Cc4ccccc4)C(=O)O)ccc1c23 (stereo not drawn)	-169.0	-15.3	51.3*	-443.1	-14.0	-11.7	65.5*	67.2*
Cc1ccc(S(=O)(=O)N2CCOCC2)cc1NC(=O)CNC(C)c1ccccc1 (stereo not drawn)	-2.8	-11.6	0.1	-9.5	2.5	x	x	x
Cc1c(CCC(=O)O)c(=O)oc2cc(O)ccc12	i	-4.8	39.5*	i	-2.3	-3.5	66.1*	78.5*

Screening results from PubChem.
